BindingDB's records for doi:10.1021/jm301253y (University of Florida, 2013)

What was measured:
[1] = biological target: Melanocyte-stimulating hormone receptor (Mus musculus, UniProt Q01727); experiment: Agonist activity at mouse MC1 receptor expressed in HEK293 cells after 6 hrs by cAMP-based beta-galactosidase reporter gene assay
In short: (§1)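 HEK-293 cells stably expressing the mouse receptor, kept in DMEM with 10% fetal calf serum, transfected with CRE/β-galactosidase reporter. Efficacy is relative to NDP-MSH on the same plate. EC50 is the mean of duplicate wells from three or more independent experiments, fitted by nonlinear least squares.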

[2] = biological target: Melanocortin receptor 5 (Mus musculus, UniProt P41149); experiment: Agonist activity at mouse MC5 receptor expressed in HEK293 cells after 6 hrs by cAMP-based beta-galactosidase reporter gene assay; in short: as §1
Melanocortin receptor 5, sequence (P41149 whole entry): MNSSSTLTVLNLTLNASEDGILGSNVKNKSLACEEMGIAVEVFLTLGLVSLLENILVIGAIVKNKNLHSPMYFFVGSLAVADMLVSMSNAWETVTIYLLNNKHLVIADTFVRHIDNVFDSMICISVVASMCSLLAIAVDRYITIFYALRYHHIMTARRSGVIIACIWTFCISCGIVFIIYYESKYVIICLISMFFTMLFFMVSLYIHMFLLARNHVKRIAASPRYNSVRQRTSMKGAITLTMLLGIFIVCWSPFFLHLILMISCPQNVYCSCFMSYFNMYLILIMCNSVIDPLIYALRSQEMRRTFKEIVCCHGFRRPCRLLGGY

[3] = biological target: Melanocortin receptor 4 (Mus musculus, UniProt P56450); experiment: Agonist activity at mouse MC4 receptor expressed in HEK293 cells after 6 hrs by cAMP-based beta-galactosidase reporter gene assay; in short: as §1
Melanocortin receptor 4, sequence (P56450 whole entry): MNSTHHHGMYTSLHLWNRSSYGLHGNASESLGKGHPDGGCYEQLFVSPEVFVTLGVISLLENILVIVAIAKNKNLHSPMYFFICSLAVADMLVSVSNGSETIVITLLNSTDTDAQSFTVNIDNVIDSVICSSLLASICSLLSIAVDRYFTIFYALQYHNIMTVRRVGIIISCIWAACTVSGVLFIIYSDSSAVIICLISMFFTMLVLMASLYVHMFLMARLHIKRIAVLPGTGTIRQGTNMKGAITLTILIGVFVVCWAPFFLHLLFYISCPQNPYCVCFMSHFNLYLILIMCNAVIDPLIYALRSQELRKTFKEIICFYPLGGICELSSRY

[4] = biological target: Melanocortin receptor 3 (Mus musculus, UniProt P33033); experiment: Agonist activity at mouse MC3 receptor expressed in HEK293 cells after 6 hrs by cAMP-based beta-galactosidase reporter gene assay; in short: as §1
Melanocortin receptor 3, sequence (P33033 whole entry): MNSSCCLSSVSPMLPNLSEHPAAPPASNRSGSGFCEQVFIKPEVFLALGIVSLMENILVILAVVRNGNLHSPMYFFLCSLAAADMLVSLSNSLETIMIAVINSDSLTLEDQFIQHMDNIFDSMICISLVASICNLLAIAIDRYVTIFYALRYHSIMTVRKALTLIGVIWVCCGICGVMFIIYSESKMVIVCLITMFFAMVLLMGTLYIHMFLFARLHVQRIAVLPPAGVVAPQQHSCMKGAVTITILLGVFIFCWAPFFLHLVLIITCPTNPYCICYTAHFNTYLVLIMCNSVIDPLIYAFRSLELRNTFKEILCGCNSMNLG

Melanocyte-stimulating hormone receptor, sequence (Q01727 whole entry): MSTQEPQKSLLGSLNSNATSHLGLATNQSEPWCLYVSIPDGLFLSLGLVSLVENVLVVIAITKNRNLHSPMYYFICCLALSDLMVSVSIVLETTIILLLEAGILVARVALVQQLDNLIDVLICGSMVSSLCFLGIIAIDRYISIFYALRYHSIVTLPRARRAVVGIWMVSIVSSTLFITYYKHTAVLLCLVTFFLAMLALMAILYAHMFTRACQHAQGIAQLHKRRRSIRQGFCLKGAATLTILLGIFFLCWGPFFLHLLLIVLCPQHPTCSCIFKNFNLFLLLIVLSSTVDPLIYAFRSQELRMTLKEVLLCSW

EC50 [1]: 0.016 µM | EC50 [2]: 0.63 µM | EC50 [3]: 1.27 µM | EC50 [4]: 7.12 µM
SMILES: C[C@@H]1NC(=O)[C@H](CC(N)=O)NC(=O)[C@@H](Cc2c[nH]c3ccccc23)[C@]23CCCN2C(=O)[C@@H](CSCC3=O)NC(=O)[C@@H](Cc2ccccc2)NC(=O)[C@H](Cc2cnc[nH]2)NC(=O)[C@@H](NC(=O)[C@@H](N)Cc2ccc(O)cc2)CSSC[C@@H](C(=O)N[C@@H](Cc2ccc(O)cc2)C(N)=O)NC(=O)[C@H](Cc2ccccc2)NC1=O
